Assay results reported in ChEMBL document CHEMBL1153592, “1,8-Naphthyridine-3-carboxamide derivatives with anticancer and anti-inflammatory activity” (Eur J Med Chem, 2009).
The source made the active and inactive calls. The rule behind the calls is not given here.

How the values were obtained:
DU-145 [1] = experiment: Cytotoxicity against human DU145 cells after 72 hrs by MTT assay; format: functional, cell-based; settings: DU-145, 72 h
HBL-100 [2] = experiment: Cytotoxicity against human HBL100 cells after 72 hrs by MTT assay; format: functional, cell-based; settings: HBL-100, 72 h
SW-620 [3] = experiment: Cytotoxicity against human SW620 cells after 72 hrs by MTT assay; format: functional, cell-based; settings: SW-620, 72 h
PA-1 [4] = experiment: Cytotoxicity against human PA1 cells after 72 hrs by MTT assay; format: functional, cell-based; settings: PA-1, 72 h
[5] = Cytotoxicity against mouse NIH/3T3 cells after 72 hrs by MTT assay; format: cell-based, NIH3T3
MIA PaCa-2 [6] = experiment: Cytotoxicity against human MIAPaCa2 cells after 72 hrs by MTT assay; format: functional, cell-based; settings: MIA PaCa-2, 72 h
ECV-304 [7] = experiment: Cytotoxicity against human ECV304 cells after 72 hrs by MTT assay; format: functional, cell-based
ECV-304 [8] = experiment: Cytotoxicity against human ECV304 cells at 10 uM after 72 hrs by MTT assay; format: functional, cell-based
Procedure, shortened: (§1)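 Three-day MTT screen with 5000–10,000 cells/well and 72 h compound exposure at the top screening concentration. After 3 h of MTT uptake, lysis with 10% SDS–0.01 N HCl, then A540 read after 1 h. % cytotoxicity = (1 − X/R1)×100, where X is treated minus blank absorbance and R1 is untreated control absorbance.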

K562 [9] = experiment: Cytotoxicity against human K562 cells at 10 uM after 72 hrs by MTT assay; format: functional, cell-based; procedure, shortened: as §1
PA-1 [10] = experiment: Cytotoxicity against human PA1 cells at 10 uM after 72 hrs by MTT assay; format: functional, cell-based; procedure, shortened: as §1
KB [11] = experiment: Cytotoxicity against human KB cells at 10 uM after 72 hrs by MTT assay; format: functional, cell-based; procedure, shortened: as §1
DU-145 [12] = experiment: Cytotoxicity against human DU145 cells at 10 uM after 72 hrs by MTT assay; format: functional, cell-based; procedure, shortened: as §1
HBL-100 [13] = experiment: Cytotoxicity against human HBL100 cells at 10 uM after 72 hrs by MTT assay; format: functional, cell-based; procedure, shortened: as §1
MIA PaCa-2 [14] = experiment: Cytotoxicity against human MIAPaCa2 cells at 10 uM after 72 hrs by MTT assay; format: functional, cell-based; procedure, shortened: as §1
A549 [15] = experiment: Cytotoxicity against human A549 cells at 10 uM after 72 hrs by MTT assay; format: functional, cell-based; procedure, shortened: as §1
[16] = Cytotoxicity against mouse NIH/3T3 cells at 10 uM after 72 hrs by MTT assay; format: cell-based; settings: nih3t3, 72 h; procedure, shortened: as §1
SW-620 [17] = experiment: Cytotoxicity against human SW620 cells at 10 uM after 72 hrs by MTT assay; format: functional, cell-based; procedure, shortened: as §1
KB [18] = experiment: Cytotoxicity against human KB cells after 72 hrs by MTT assay; format: functional, cell-based
K562 [19] = experiment: Cytotoxicity against human K562 cells after 72 hrs by MTT assay; format: functional, cell-based; settings: K562, 72 h
A549 [20] = experiment: Cytotoxicity against human A549 cells after 72 hrs by MTT assay; format: functional, cell-based; settings: A549, 72 h
[21] = Antiinflammatory activity in C57BL/6 mouse DC assessed as inhibition of LPS-induced IL-6 production at 1 ug/ml after 24 hrs by ELISA; format: functional
Procedure, shortened: (§2)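 Dendritic cells grown from femoral bone marrow of 8–12-week-old C57BL/6 mice in RPMI-1640 with 10% FBS and 20 ng/ml rmGM-CSF at 37 °C, 5% CO2. Day-6 immature DCs were stimulated with 10 ng/ml LPS plus compound for 24 h. Supernatant cytokine/chemokine measured by ELISA (pg/ml); % change = (B−A)/A×100, versus LPS-stimulated DCs alone.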

[22] = Antiinflammatory activity in C57BL/6 mouse DC assessed as inhibition of LPS-induced IL1-beta production at 0.1 ug/ml after 24 hrs by ELISA; format: functional; procedure, shortened: as §2
[23] = Antiinflammatory activity in C57BL/6 mouse DC assessed as inhibition of LPS-induced IL-6 production at 0.1 ug/ml after 24 hrs by ELISA; format: functional; procedure, shortened: as §2
[24] = Antiinflammatory activity in C57BL/6 mouse DC assessed as inhibition of LPS-induced IL1-beta production at 1 ug/ml after 24 hrs by ELISA; format: functional; procedure, shortened: as §2
[25] = Mus musculus, NIH3T3, 72 h, read-out: IC50
[26] = Homo sapiens, ECV-304, 72 h, read-out: IC50

Structure (SMILES)	IC50 (DU-145 [1]) [µM]	IC50 (HBL-100 [2]) [µM]	IC50 (SW-620 [3]) [µM]	IC50 (PA-1 [4]) [µM]	IC50 [5, 25] [µM]	IC50 (MIA PaCa-2 [6]) [µM]	IC50 (KB [18]) [µM]	IC50 (K562 [19]) [µM]	IC50 ([5]; nih3t3)	IC50 (ECV-304 [7]; [26]) [µM]	IC50 (A549 [20]) [µM]	inhibition (INH) [21] [%]	inhibition (INH) [22] [%]	inhibition (INH) [23] [%]	inhibition (INH) [24] [%]	other results
COc1cccc2c1C(=O)c1c(O)c3c(c(O)c1C2=O)C[C@@](O)(C(=O)CO)C[C@@H]3O[C@H]1C[C@H](N)[C@H](O)[C@H](C)O1 [DOXORUBICIN]	0.1	0.24	0.08	0.63	0.39	0.15	–	–	–	–	–	–	–	–	–	IC50 (ECV-304 [7]; ecv-304): Not Active
C#CCn1cc(C(=O)NC(C(=O)Nc2ccccc2)c2ccccc2)c(=O)c2cc(F)c(N3CCCC3)nc21 (centres undefined)	–	–	–	–	–	–	–	–	–	–	–	–	–	–	–	Activity (ECV-304 [8]): inactive; Activity (K562 [9]): inactive; Activity (PA-1 [10]): inactive; Activity (KB [11]): inactive; Activity (DU-145 [12]): inactive; Activity (HBL-100 [13]): inactive; Activity (MIA PaCa-2 [14]): inactive; Activity (A549 [15]): inactive; Activity [16]: Not Active; Activity (SW-620 [17]): inactive
C#CCn1cc(C(=O)NC(CC(=O)NC2CCCCC2)c2ccccc2)c(=O)c2cc(F)c(Cl)nc21 (centres undefined)	8.03	> 10	> 10	2.3	–	4.9	> 10	6.2	Not Active	9.8	> 10	–	–	–	–	–
C#CCn1cc(C(=O)NC(C(=O)Nc2ccccc2)c2ccccc2)c(=O)c2cccnc21 (centres undefined)	8.8	> 10	> 10	8.9	–	> 10	3	> 10	Not Active	> 10	> 10	79.3	39.9	79.3	64.6	–
C#CCn1cc(C(=O)NC(C(=O)Nc2ccccc2)c2ccccc2)c(=O)c2cc(F)c(Cl)nc21 (centres undefined)	0.6	> 10	1.4	0.5	–	> 10	1.1	5	Not Active	9.1	> 10	99.9	44.3	84.4	97	–
C#CCn1cc(C(=O)NC(CC(=O)Nc2ccccc2)c2ccccc2)c(=O)c2ccc(Cl)nc21 (centres undefined)	> 10	4	2.9	0.54	4.4	3	> 10	7.7	–	4	> 10	75.4	28.3	69.5	99.4	–
C#CCn1cc(C(=O)NC(CC(=O)NC2CCCC2)c2ccccc2)c(=O)c2cc(F)c(Cl)nc21 (centres undefined)	> 10	2	2.1	0.68	2.4	4.4	4.9	7.3	–	5.1	6.1	100	83.4	80.1	102	–
C#CCn1cc(C(=O)NC(CC(=O)Nc2ccccn2)c2ccccc2)c(=O)c2cc(F)c(Cl)nc21 (centres undefined)	2.1	> 10	2.3	> 10	4.2	> 10	2.3	> 10	–	> 10	> 10	99.1	83.4	75.5	109.6	–
C#CCn1cc(C(=O)NC(CC(=O)Nc2ccccn2)c2ccccc2)c(=O)c2ccc(Cl)nc21 (centres undefined)	4.9	> 10	2.9	1.7	–	> 10	5.2	5.9	Not Active	> 10	> 10	82.9	57.3	78.2	82	–
C#CCn1cc(C(=O)NC(C(=O)NC2CCCC2)c2ccccc2)c(=O)c2cc(F)c(Cl)nc21 (centres undefined)	3.2	5.1	3.4	1.8	0.4	1.7	3.5	5.9	–	3.2	> 10	–	–	–	–	–
C#CCn1cc(C(=O)NC(CC(=O)NC2CCCC2)c2ccccc2)c(=O)c2ccc(Cl)nc21 (centres undefined)	> 10	3.2	2.7	1.1	4.4	2.4	> 10	6.8	–	7.8	9.5	81.7	82	79.8	18.1	–
C#CCn1cc(C(=O)NC(C(=O)NC2CCCCC2)c2ccccc2)c(=O)c2cccnc21 (centres undefined)	–	–	–	–	–	–	–	–	–	–	–	–	–	–	–	Activity (ECV-304 [8]): inactive; Activity (K562 [9]): inactive; Activity (PA-1 [10]): inactive; Activity (KB [11]): inactive; Activity (DU-145 [12]): inactive; Activity (HBL-100 [13]): inactive; Activity (MIA PaCa-2 [14]): inactive; Activity (A549 [15]): inactive; Activity [16]: Not Active; Activity (SW-620 [17]): inactive
C#CCn1cc(C(=O)NC(C(=O)NC2CCCC2)c2ccccc2)c(=O)c2cccnc21 (centres undefined)	> 10	> 10	> 10	> 10	–	> 10	4.5	> 10	Not Active	> 10	> 10	–	–	–	–	–
C#CCn1cc(C(=O)NC(C(=O)NC2CCCC2)c2ccccc2)c(=O)c2ccc(Cl)nc21 (centres undefined)	–	–	–	–	–	–	–	–	–	–	–	–	–	–	–	Activity (ECV-304 [8]): inactive; Activity (K562 [9]): inactive; Activity (PA-1 [10]): inactive; Activity (KB [11]): inactive; Activity (DU-145 [12]): inactive; Activity (HBL-100 [13]): inactive; Activity (MIA PaCa-2 [14]): inactive; Activity (A549 [15]): inactive; Activity [16]: Not Active; Activity (SW-620 [17]): inactive
C#CCn1cc(C(=O)NC(C(=O)NC2CCCCC2)c2ccccc2)c(=O)c2ccc(Cl)nc21 (centres undefined)	–	–	–	–	–	–	–	–	–	–	–	–	–	–	–	Activity (ECV-304 [8]): inactive; Activity (K562 [9]): inactive; Activity (PA-1 [10]): inactive; Activity (KB [11]): inactive; Activity (DU-145 [12]): inactive; Activity (HBL-100 [13]): inactive; Activity (MIA PaCa-2 [14]): inactive; Activity (A549 [15]): inactive; Activity [16]: Not Active; Activity (SW-620 [17]): inactive
C#CCn1cc(C(=O)NC(C(=O)Nc2ccccc2)c2ccccc2)c(=O)c2ccc(Cl)nc21 (centres undefined)	1.7	7.8	2.2	> 10	–	9.7	2.1	3.3	Not Active	> 10	> 10	91.7	82	76.5	86.3	–
C#CCn1cc(C(=O)NC(C(=O)NC2CCCCC2)c2ccccc2)c(=O)c2cc(F)c(Cl)nc21 (centres undefined)	> 10	> 10	> 10	1.8	7.4	> 10	> 10	> 10	–	> 10	> 10	–	–	–	–	–
C#CCn1cc(C(=O)NC(CC(=O)NC2CCCCC2)c2ccccc2)c(=O)c2cccnc21 (centres undefined)	–	–	–	–	–	–	–	–	–	–	–	–	–	–	–	Activity (ECV-304 [8]): inactive; Activity (K562 [9]): inactive; Activity (PA-1 [10]): inactive; Activity (KB [11]): inactive; Activity (DU-145 [12]): inactive; Activity (HBL-100 [13]): inactive; Activity (MIA PaCa-2 [14]): inactive; Activity (A549 [15]): inactive; Activity [16]: Not Active; Activity (SW-620 [17]): inactive
